Results published in ChEMBL document CHEMBL3351344 (J Med Chem, 2014).
pIC50: −log10 of the molar value.

How the values were obtained:
[1] = target: T1, Retinol-binding protein 4 (Homo sapiens, UniProt P02753)
Liver microsome [2] = assay: Metabolic stability in human liver microsomes assessed as compound remaining at 10 uM after 30 mins; type: ADME; conditions: 0.5 h
Summary of the method: (§1)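 Compound at 10 µM was incubated for 30 min with liver microsomes (H = human, R = rat). Stability was expressed as percent of compound remaining.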

Cytochrome P450 3A4 = Cytochrome P450 3A4 (Homo sapiens, UniProt P08684); assay: Inhibition of CYP3A4 (unknown origin)
Cytochrome P450 3A4, sequence (P08684 whole entry): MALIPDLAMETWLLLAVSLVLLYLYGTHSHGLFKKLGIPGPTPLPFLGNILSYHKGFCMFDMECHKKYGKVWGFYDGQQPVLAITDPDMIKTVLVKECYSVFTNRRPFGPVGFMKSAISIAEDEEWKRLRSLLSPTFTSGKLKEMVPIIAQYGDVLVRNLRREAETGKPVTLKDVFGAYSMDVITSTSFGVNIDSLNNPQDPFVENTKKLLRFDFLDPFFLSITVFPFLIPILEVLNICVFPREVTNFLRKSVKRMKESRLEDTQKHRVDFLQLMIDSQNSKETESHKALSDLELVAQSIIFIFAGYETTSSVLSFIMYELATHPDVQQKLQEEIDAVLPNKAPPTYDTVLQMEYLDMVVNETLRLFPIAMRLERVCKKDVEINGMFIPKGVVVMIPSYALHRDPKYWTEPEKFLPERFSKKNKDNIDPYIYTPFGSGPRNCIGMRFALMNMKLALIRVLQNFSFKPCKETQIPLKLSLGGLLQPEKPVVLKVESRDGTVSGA

[3] = target: T1, Retinol-binding protein 4; remark: listed apart in the source
[4] = Aqueous kinetic solubility of the compound in pH 7.4 PBS buffer; type: physicochemical
Liver microsome [5] = assay: Metabolic stability in rat liver microsomes assessed as compound remaining at 10 uM after 30 mins; type: ADME; conditions: 0.5 h
Summary of the method: as §1

Cytochrome P450 2C9 = Cytochrome P450 2C9 (Homo sapiens, UniProt P11712); assay: Inhibition of CYP2C9 (unknown origin)
Cytochrome P450 2C9, sequence (P11712 whole entry): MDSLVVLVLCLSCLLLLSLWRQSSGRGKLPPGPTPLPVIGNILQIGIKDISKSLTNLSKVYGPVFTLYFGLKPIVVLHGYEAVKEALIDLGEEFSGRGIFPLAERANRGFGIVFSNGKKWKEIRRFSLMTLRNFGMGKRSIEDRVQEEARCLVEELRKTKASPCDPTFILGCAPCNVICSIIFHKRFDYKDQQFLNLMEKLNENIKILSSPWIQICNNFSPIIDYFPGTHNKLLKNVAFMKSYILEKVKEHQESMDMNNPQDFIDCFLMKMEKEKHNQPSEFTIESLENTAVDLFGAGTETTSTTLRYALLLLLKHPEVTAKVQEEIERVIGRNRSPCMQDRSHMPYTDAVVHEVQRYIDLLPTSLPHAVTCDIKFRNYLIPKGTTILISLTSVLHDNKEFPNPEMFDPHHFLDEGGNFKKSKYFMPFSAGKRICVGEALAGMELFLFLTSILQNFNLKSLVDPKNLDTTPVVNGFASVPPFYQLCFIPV

Cytochrome P450 2D6 = Cytochrome P450 2D6 (Homo sapiens, UniProt P10635); assay: Inhibition of CYP2D6 (unknown origin)
Cytochrome P450 2D6, sequence (P10635 whole entry): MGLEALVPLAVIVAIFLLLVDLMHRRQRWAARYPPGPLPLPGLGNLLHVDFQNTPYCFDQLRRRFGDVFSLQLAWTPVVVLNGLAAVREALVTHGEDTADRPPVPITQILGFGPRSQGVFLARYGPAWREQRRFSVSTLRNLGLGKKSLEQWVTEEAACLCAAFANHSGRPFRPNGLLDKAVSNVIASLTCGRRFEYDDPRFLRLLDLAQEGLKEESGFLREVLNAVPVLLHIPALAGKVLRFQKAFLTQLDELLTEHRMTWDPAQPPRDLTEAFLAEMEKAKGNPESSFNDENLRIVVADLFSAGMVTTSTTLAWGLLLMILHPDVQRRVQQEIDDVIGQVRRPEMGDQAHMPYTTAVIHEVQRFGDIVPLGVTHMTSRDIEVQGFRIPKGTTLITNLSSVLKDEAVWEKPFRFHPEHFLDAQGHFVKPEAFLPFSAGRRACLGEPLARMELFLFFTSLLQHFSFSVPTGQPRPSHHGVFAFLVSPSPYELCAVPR

Cytochrome P450 2C19 = Cytochrome P450 2C19 (Homo sapiens, UniProt P33261); assay: Inhibition of CYP2C19 (unknown origin)
Cytochrome P450 2C19, sequence (P33261 whole entry): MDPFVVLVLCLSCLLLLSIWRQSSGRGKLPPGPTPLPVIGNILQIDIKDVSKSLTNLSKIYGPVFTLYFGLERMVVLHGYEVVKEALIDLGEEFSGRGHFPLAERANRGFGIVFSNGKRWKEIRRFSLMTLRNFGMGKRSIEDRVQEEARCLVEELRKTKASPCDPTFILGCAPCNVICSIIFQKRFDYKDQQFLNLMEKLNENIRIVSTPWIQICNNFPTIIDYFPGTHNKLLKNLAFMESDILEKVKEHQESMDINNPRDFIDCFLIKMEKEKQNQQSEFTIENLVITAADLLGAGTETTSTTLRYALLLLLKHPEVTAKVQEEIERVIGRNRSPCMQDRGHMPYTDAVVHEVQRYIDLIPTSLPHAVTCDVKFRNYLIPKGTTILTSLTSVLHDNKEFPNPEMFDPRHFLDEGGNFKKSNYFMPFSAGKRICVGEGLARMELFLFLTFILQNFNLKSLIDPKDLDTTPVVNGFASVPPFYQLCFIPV

[6] = Clearance in Sprague-Dawley rat plasma at 0.5 mg/kg, iv; type: ADME, organism-based; design: dose 0.5 mg/kg, route intravenous
Summary of the method: (§2)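 Three drug-naive adult male Sprague-Dawley rats per group, given a single iv dose on day 0. Compound was measured in plasma over time. Parameters were derived from the plasma concentration–time curve: terminal-phase half-life, total body clearance, and steady-state volume of distribution. Urine was also collected from 0 to 48 h.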

[7] = Oral bioavailability in Sprague-Dawley rat plasma at 5 mg/kg; type: ADME, organism-based
Summary of the method: (§3)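 Adult male Sprague-Dawley rats, drug-naive, three per group. Plasma levels gave the terminal-phase half-life. Bioavailability F = (AUCINF po × dose iv) ÷ (AUCINF iv × dose po), using a 0.5 mg/kg iv reference group.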

[8] = Apparent half-life of the terminal phase of elimination in Sprague-Dawley rat plasma at 5 mg/kg, po; type: ADME, organism-based; design: dose 5 mg/kg, route oral; conditions: read-out: betat1/2(app) (converted)
Summary of the method: as §3

[9] = AUC (0 to infinity) in Sprague-Dawley rat plasma at 5 mg/kg, po; type: ADME, organism-based; design: time infinity, dose 5 mg/kg, route oral
Summary of the method: (§4)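 Oral dosing at 5 mg/kg in groups of three drug-naive adult male Sprague-Dawley rats, given either once on day 0 or once daily from day 0 to day 6. Plasma was sampled after the day 0 or day 6 dose. AUClast runs from 0 to the last quantifiable point; AUC(0–inf) is extrapolated to infinity. Values are means.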

[10] = Volume of distribution at steady state in Sprague-Dawley rat plasma at 0.5 mg/kg, iv; type: ADME, organism-based; design: dose 0.5 mg/kg, route intravenous; conditions: read-out: Vdss
Summary of the method: as §2

[11] = Apparent half-life of the terminal phase of elimination in Sprague-Dawley rat plasma at 0.5 mg/kg, iv; type: ADME, organism-based; design: dose 0.5 mg/kg, route intravenous; conditions: read-out: betat1/2(app) (converted)
Summary of the method: as §2

in vivo [12] = conditions: Sprague-Dawley, rat, plasma, po, 5 mg/kg
[13] = Cmax in Sprague-Dawley rat plasma at 0.5 mg/kg, iv; type: ADME, organism-based; design: dose 0.5 mg/kg, route intravenous
Summary of the method: (§5)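 Groups of three drug-naive adult male Sprague-Dawley rats. Dosing was iv at 0.5 mg/kg once on day 0, or po at 5 mg/kg once on day 0 or once daily from day 0 to day 6. Cmax is the maximum observed plasma concentration. Pre-dose plasma was also sampled on day 6, and urine was collected 0–48 h after iv dosing.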

[14] = AUClast in Sprague-Dawley rat plasma at 0.5 mg/kg, iv; type: ADME, organism-based; design: time 0 - last, dose 0.5 mg/kg, route intravenous
Summary of the method: (§6)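 Single intravenous dose of 0.5 mg/kg given on day 0 to a group of three drug-naive adult male Sprague-Dawley rats. Compound was measured in plasma over time, and urine was collected from 0 to 48 h. AUClast runs from 0 to the last quantifiable time point; AUC(0–inf) is extrapolated to infinity. Values are group means.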

[15] = AUC (0 to infinity) in Sprague-Dawley rat plasma at 0.5 mg/kg, iv; type: ADME, organism-based; design: time infinity, dose 0.5 mg/kg, route intravenous
Summary of the method: as §6

in vivo [16] = conditions: Sprague-Dawley, rat, plasma, iv, 0.5 mg/kg
[17] = AUClast in Sprague-Dawley rat plasma at 5 mg/kg, po; type: ADME, organism-based; design: time 0 - last, dose 5 mg/kg, route oral
Summary of the method: as §4

[18] = Cmax in Sprague-Dawley rat plasma at 5 mg/kg, po; type: ADME, organism-based; design: dose 5 mg/kg, route oral
Summary of the method: as §5

Row | SMILES | pIC50 [1] | Stability (Liver microsome [2]) [%] | pIC50 [3] | Kinetic_solubility [4] [µM] | Stability (Liver microsome [5]) [%] | further results
1 | C[C@@H](NC(=O)N1C[C@H]2C[C@@H](c3ccccc3C(F)(F)F)C[C@H]2C1)C(=O)O | < 5.52 |  |  |  |  | 
2 | O=C(O)c1ccccc1NC(=O)N1CCc2ccccc2CC1 | < 5.52 |  |  |  |  | 
3 | O=C(NS(=O)(=O)c1ccccc1)c1ccccc1NC(=O)N1CCC(c2ccccc2C(F)(F)F)CC1 | < 5.52 |  |  |  |  | 
4 | O=C(O)CCC(=O)N1CCC(c2ccccc2C(F)(F)F)CC1 | < 5.52 |  |  |  |  | 
5 | CN(CCOc1ccc(F)cc1C(C)(C)C)C(=O)Nc1ccccc1C(=O)O | 6.85 | 3.2 |  |  |  | 
6 | O=C(O)c1cnncc1NC(=O)N1C[C@H]2C[C@@H](c3ccccc3C(F)(F)F)C[C@H]2C1 | 7.62 | 97 | 6.92 | > 100 | 61 | pIC50 (Cytochrome P450 3A4): 4.92; pIC50 (Cytochrome P450 2C9): 4.77; pIC50 (Cytochrome P450 2D6): < 4.00; pIC50 (Cytochrome P450 2C19): 5.22
7 | O=C(O)c1ccccc1NC(=O)N1CC(c2ccccc2C(F)(F)F)C1 | < 5.52 |  | 5.08 |  |  | 
8 | C[C@H](NC(=O)N1C[C@H]2C[C@@H](c3ccccc3C(F)(F)F)C[C@H]2C1)C(=O)O | 5.83 |  |  |  |  | 
9 | O=C(O)c1ccccc1NC(=O)N1C[C@H]2C[C@@H](c3ccccc3C(F)(F)F)C[C@H]2C1 | 7.14 | 100 | 6.53 | 55 | 75 | clearance [6]: 0.588 mL/min/kg; bioavailability [7]: 44%; half-life [8]: 7.6 h; AUC(0-inf) [9]: 63000 ng·h/mL; Vd [10]: 0.523 L/kg; half-life [11]: 10.3 h; Tmax (in vivo [12]): 0.33 h; Cmax [13]: 2940 ng/mL; pIC50 (Cytochrome P450 3A4): 4.55; AUC(0-t) [14]: 13200 ng·h/mL; AUC(0-inf) [15]: 14300 ng·h/mL; Tmax (in vivo [16]): 4.98 min; AUC(0-t) [17]: 62100 ng·h/mL; pIC50 (Cytochrome P450 2C9): 6.47; pIC50 (Cytochrome P450 2D6): < 4.00; Cmax [18]: 7830 ng/mL; pIC50 (Cytochrome P450 2C19): 4.54
10 | O=C(O)c1cc(F)ccc1NC(=O)N1C[C@H]2C[C@@H](c3ccccc3C(F)(F)F)C[C@H]2C1 | 7.05 | 57 | 6.55 | 55 | 100 | pIC50 (Cytochrome P450 3A4): 4.28; pIC50 (Cytochrome P450 2C9): 6.48; pIC50 (Cytochrome P450 2D6): < 4.00; pIC50 (Cytochrome P450 2C19): 4.51
11 | O=C(O)c1ccccc1NC(=O)N1CC2(C1)CN(c1ccccc1C(F)(F)F)C2 | < 5.52 |  |  |  |  | 
12 | CN(CCOc1ccccc1C(F)(F)F)C(=O)Nc1ccccc1C(=O)O | 5.72 |  | 5.58 |  |  | 
13 | O=C(O)c1ccccc1NC(=O)N1C[C@H]2C[C@H](c3ccccc3C(F)(F)F)C[C@H]2C1 | < 5.52 |  |  |  |  | 
14 | O=C(NS(=O)(=O)C1CC1)c1ccccc1NC(=O)N1CCC(c2ccccc2C(F)(F)F)CC1 | 6.61 |  | 5.27 |  |  | 
15 | O=C(O)c1ccccc1NC(=O)N1CCC2(CCc3ccccc32)CC1 | 5.42 |  |  |  |  | 
16 | Cc1cc(NC(=O)N2C[C@H]3C[C@@H](c4ccccc4C(F)(F)F)C[C@H]3C2)c(C(=O)O)cn1 |  | 71 |  | 93 | 76 | pIC50 (Cytochrome P450 3A4): 5.96; pIC50 (Cytochrome P450 2C9): 6.00; pIC50 (Cytochrome P450 2D6): < 4.00; pIC50 (Cytochrome P450 2C19): 4.92
17 | CN(CCOc1ccccc1C(C)(C)C)C(=O)Nc1ccccc1C(=O)O |  | 1.1 |  |  |  | 

Row | SMILES | pIC50 [1] | Stability (Liver microsome [2]) [%] | pIC50 [3] | Kinetic_solubility [4] [µM] | Stability (Liver microsome [5]) [%] | further results
18 | O=C(O)C1CCCN1C(=O)N1CCC(c2ccccc2C(F)(F)F)CC1 (racemic) | < 5.52 |  |  |  |  | 
19 | O=C(O)CC(=O)N1CCC(c2ccccc2C(F)(F)F)CC1 | 5.83 |  |  |  |  | 
20 | CS(=O)(=O)NC(=O)c1ccccc1NC(=O)N1CCC(c2ccccc2C(F)(F)F)CC1 | 6.53 |  |  |  |  | 
21 | O=C(O)c1ccccc1NC(=O)N1C[C@@H]2[C@H](C1)[C@@H]2c1ccccc1C(F)(F)F | < 5.52 |  |  |  |  | 
22 | O=C(O)c1cccnc1NC(=O)N1C[C@H]2C[C@@H](c3ccccc3C(F)(F)F)C[C@H]2C1 | < 5.52 | 83 |  | 82 | 81 | pIC50 (Cytochrome P450 3A4): < 4.00; pIC50 (Cytochrome P450 2C9): 4.57; pIC50 (Cytochrome P450 2D6): < 4.00; pIC50 (Cytochrome P450 2C19): 4.48
23 | O=C(O)C(=O)N1CCC(c2ccccc2C(F)(F)F)CC1 | 6.63 |  | 5.50 |  |  | 
24 | COc1ccc(NC(=O)N2C[C@H]3C[C@@H](c4ccccc4C(F)(F)F)C[C@H]3C2)c(C(=O)O)c1 | 6.77 | 89 |  | 34 | 72 | pIC50 (Cytochrome P450 3A4): 5.10; pIC50 (Cytochrome P450 2C9): 4.89; pIC50 (Cytochrome P450 2D6): < 4.00; pIC50 (Cytochrome P450 2C19): 4.12
25 | O=C(O)c1cc(Cl)ccc1NC(=O)N1C[C@H]2C[C@@H](c3ccccc3C(F)(F)F)C[C@H]2C1 | […] | 89 |  | 60 | 87 | 
26 | O=C(O)c1ccccc1NC(=O)N1CC(Oc2ccccc2C(F)(F)F)C1 | 5.84 |  |  |  |  | 
27 | O=C(O)[C@@H](NC(=O)N1C[C@H]2C[C@@H](c3ccccc3C(F)(F)F)C[C@H]2C1)c1ccccc1 | 6.91 |  | 6.08 |  |  | 
28 | O=C(O)c1ccccc1NC(=O)N1C[C@@H]2[C@H](C1)[C@H]2c1ccccc1C(F)(F)F | < 5.52 |  |  |  |  | 
29 | O=C(O)[C@H](NC(=O)N1C[C@H]2C[C@@H](c3ccccc3C(F)(F)F)C[C@H]2C1)c1ccccc1 | 5.88 |  | 5.08 |  |  | 
30 | CN(CCOc1ccc(Cl)cc1C(C)(C)C)C(=O)Nc1ccccc1C(=O)O | < 5.52 |  |  |  |  | 
31 | O=C(O)c1cnccc1NC(=O)N1C[C@H]2C[C@@H](c3ccccc3C(F)(F)F)C[C@H]2C1 | 7.73 | 81 | 6.75 | 29 | 82 | pIC50 (Cytochrome P450 3A4): > 7.34; pIC50 (Cytochrome P450 2C9): 5.25; pIC50 (Cytochrome P450 2D6): < 4.00; pIC50 (Cytochrome P450 2C19): 5.68
32 | O=C(O)c1ccccc1NC(=O)N1CCC(c2ccccc2C(F)(F)F)CC1 |  | 3 |  | 57 | 85 | pIC50 (Cytochrome P450 2C9): < 4.00; pIC50 (Cytochrome P450 2D6): 4.00; pIC50 (Cytochrome P450 2C19): 4.28
33 | CS(=O)(=O)c1ccc(NC(=O)N2C[C@H]3C[C@@H](c4ccccc4C(F)(F)F)C[C@H]3C2)c(C(=O)O)c1 | 6.79 | 100 | 5.81 | > 100 | 100 | pIC50 (Cytochrome P450 3A4): 4.38; pIC50 (Cytochrome P450 2C9): 5.06; pIC50 (Cytochrome P450 2D6): < 4.00; pIC50 (Cytochrome P450 2C19): 4.49
